Source: ChEMBL document CHEMBL1268908, “Design, synthesis, radiolabeling, and in vivo evaluation of carbon-11 labeled N-[2-[4-(3-cyanopyridin-2-yl)piperazin-1-yl]ethyl]-3-methoxybenzamide, a potential positron emission tomography tracer for the dopamine D(4) receptors” (J Med Chem, 2010)

How the values were obtained:
Format in all cases: ADME, organism-based, Macaca mulatta
Striatum [1] = test: Biodistribution in rhesus monkey striatum at 150.3 MBq, iv after 0.75 mins; conditions: in vivo, 45 s
[2] = Biodistribution in rhesus monkey cerebellum at 150.3 MBq, iv after 0.75 mins; conditions: in vivo, 45 s
Procedure, shortened: (§1)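 Male rhesus monkey under ketamine (10 mg/kg im) with head fixation. After a 20 min 68Ge-68Ga transmission scan, the [11C]-labelled tracer in saline (pH 7.4) was injected iv, at 2.9 TBq/μmol specific radioactivity at injection. A dynamic 3D PET scan followed over 90 min (6×0.5, 7×1, 20×2, 8×5 min frames). Regions were defined on T1-weighted 1.5 T MRI, and uptake is given as %ID/mL.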

Hippocampus [3] = test: Biodistribution in rhesus monkey hippocampus at 150.3 MBq, iv after 1.25 mins; conditions: in vivo, 75 s
Procedure, shortened: (§2)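 Single male rhesus monkey anesthetized with ketamine 10 mg/kg im, head fixed. Attenuation correction by 20 min 68Ge-68Ga transmission scan. [11C]-tracer in saline (pH 7.4) given iv, specific radioactivity 2.9 TBq/μmol at injection. Dynamic 3D PET emission scan over 90 min in frames of 0.5 to 5 min. MRI T1 images used to define VOIs. Uptake expressed as […].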

[4] = Biodistribution in rhesus monkey cerebellum at 150.3 MBq, iv after 1.25 mins; conditions: in vivo, 75 s; procedure, shortened: as §1
Hippocampus [5] = test: Biodistribution in rhesus monkey hippocampus at 150.3 MBq, iv after 1.75 mins; conditions: in vivo, 105 s; procedure, shortened: as §2
Hippocampus [6] = test: Biodistribution in rhesus monkey hippocampus at 150.3 MBq, iv after 2.25 mins; conditions: in vivo, 135 s; procedure, shortened: as §2
[7] = Biodistribution in rhesus monkey occipital lobe at 150.3 MBq, iv after 2.25 mins; conditions: in vivo, 135 s
Procedure, shortened: (§3)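 Male rhesus monkey under ketamine 10 mg/kg im, head fixed; 20 min 68Ge-68Ga transmission scan, then 90 min dynamic 3D PET (6×0.5, 7×1, 20×2, 8×5 min frames) after iv [11C]-labelled tracer in saline, specific radioactivity about 2.9 TBq/μmol at injection. Regions defined on T1-weighted MRI; uptake expressed as % injected dose per mL.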

[8] = Biodistribution in rhesus monkey cerebellum at 150.3 MBq, iv after 6.5 mins; conditions: in vivo; procedure, shortened: as §1
[9] = Biodistribution in rhesus monkey occipital lobe at 150.3 MBq, iv after 6.5 mins; conditions: in vivo
Striatum [10] = test: Biodistribution in rhesus monkey striatum at 150.3 MBq, iv after 9.5 mins; conditions: in vivo
Striatum [11] = test: Biodistribution in rhesus monkey striatum at 150.3 MBq, iv after 11 mins; conditions: in vivo
[12] = Biodistribution in rhesus monkey retina at 150.3 MBq, iv after 11 mins; conditions: in vivo
[13] = Biodistribution in rhesus monkey cingulate cortex at 150.3 MBq, iv after 15 mins; conditions: in vivo, 0.25 h; procedure, shortened: as §1
Striatum [14] = test: Biodistribution in rhesus monkey striatum at 150.3 MBq, iv after 19 mins; conditions: in vivo
[15] = Biodistribution in rhesus monkey cerebellum at 150.3 MBq, iv after 23 mins; conditions: in vivo; procedure, shortened: as §1
[16] = Biodistribution in rhesus monkey retina at 150.3 MBq, iv after 23 mins; conditions: in vivo
Hippocampus [17] = test: Biodistribution in rhesus monkey hippocampus at 150.3 MBq, iv after 25 mins; conditions: in vivo; procedure, shortened: as §2
Hippocampus [18] = test: Biodistribution in rhesus monkey hippocampus at 150.3 MBq, iv after 27 mins; conditions: in vivo, 0.45 h; procedure, shortened: as §2
[19] = Biodistribution in rhesus monkey cingulate cortex at 150.3 MBq, iv after 27 mins; conditions: in vivo, 0.45 h; procedure, shortened: as §1
[20] = Biodistribution in rhesus monkey cerebellum at 150.3 MBq, iv after 27 mins; conditions: in vivo, 0.45 h; procedure, shortened: as §1
Hippocampus [21] = test: Biodistribution in rhesus monkey hippocampus at 150.3 MBq, iv after 29 mins; conditions: in vivo; procedure, shortened: as §3
[22] = Biodistribution in rhesus monkey cingulate cortex at 150.3 MBq, iv after 29 mins; conditions: in vivo; procedure, shortened: as §1
[23] = Biodistribution in rhesus monkey entorhinal cortex at 150.3 MBq, iv after 29 mins; conditions: in vivo; procedure, shortened: as §2
[24] = Biodistribution in rhesus monkey occipital lobe at 150.3 MBq, iv after 31 mins; conditions: in vivo; procedure, shortened: as §3
Hippocampus [25] = test: Biodistribution in rhesus monkey hippocampus at 150.3 MBq, iv after 35 mins; conditions: in vivo; procedure, shortened: as §3
Striatum [26] = test: Biodistribution in rhesus monkey striatum at 150.3 MBq, iv after 35 mins; conditions: in vivo
[27] = Biodistribution in rhesus monkey retina at 150.3 MBq, iv after 35 mins; conditions: in vivo
[28] = Biodistribution in rhesus monkey cingulate cortex at 150.3 MBq, iv after 37 mins; conditions: in vivo; procedure, shortened: as §1
[29] = Biodistribution in rhesus monkey cerebellum at 150.3 MBq, iv after 37 mins; conditions: in vivo; procedure, shortened: as §1
[30] = Biodistribution in rhesus monkey entorhinal cortex at 150.3 MBq, iv after 39 mins; conditions: in vivo, 0.65 h; procedure, shortened: as §2
[31] = Biodistribution in rhesus monkey occipital lobe at 150.3 MBq, iv after 43 mins; conditions: in vivo
Procedure, shortened: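 A male rhesus monkey was anaesthetised with ketamine 10 mg/kg im and placed in a head fixation device. A 20 min 68Ge-68Ga transmission scan was run for attenuation correction. Radiotracer in saline (pH 7.4) was given iv, about 52 pmol (18 ng), at 2.9 TBq/μmol at injection. A dynamic 3D PET scan followed for 90 min. Regional VOIs were defined on a T1-weighted MRI, with uptake expressed as %ID/mL.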

[32] = Biodistribution in rhesus monkey entorhinal cortex at 150.3 MBq, iv after 45 mins; conditions: in vivo, 0.75 h; procedure, shortened: as §2
[33] = Biodistribution in rhesus monkey retina at 150.3 MBq, iv after 47 mins; conditions: in vivo
[34] = Biodistribution in rhesus monkey entorhinal cortex at 150.3 MBq, iv after 49 mins; conditions: in vivo; procedure, shortened: as §2
[35] = Biodistribution in rhesus monkey cerebellum at 150.3 MBq, iv after 49 mins; conditions: in vivo; procedure, shortened: as §1
[36] = Biodistribution in rhesus monkey cingulate cortex at 150.3 MBq, iv after 57.5 mins; conditions: in vivo; procedure, shortened: as §2
Striatum [37] = test: Biodistribution in rhesus monkey striatum at 150.3 MBq, iv after 57.5 mins; conditions: in vivo
[38] = Biodistribution in rhesus monkey cerebellum at 150.3 MBq, iv after 57.5 mins; conditions: in vivo; procedure, shortened: as §1
[39] = Biodistribution in rhesus monkey retina at 150.3 MBq, iv after 57.5 mins; conditions: in vivo
Hippocampus [40] = test: Biodistribution in rhesus monkey hippocampus at 150.3 MBq, iv after 62.5 mins; conditions: in vivo; procedure, shortened: as §3
[41] = Biodistribution in rhesus monkey cerebellum at 150.3 MBq, iv after 62.5 mins; conditions: in vivo; procedure, shortened: as §1
[42] = Biodistribution in rhesus monkey retina at 150.3 MBq, iv after 62.5 mins; conditions: in vivo
[43] = Biodistribution in rhesus monkey cingulate cortex at 150.3 MBq, iv after 67.5 mins; conditions: in vivo, 1.125 h; procedure, shortened: as §2
[44] = Biodistribution in rhesus monkey retina at 150.3 MBq, iv after 87.5 mins; conditions: in vivo
Hippocampus [45] = test: Biodistribution in rhesus monkey hippocampus at 150.3 MBq, iv after 72.5 mins; conditions: in vivo; procedure, shortened: as §3
[46] = Biodistribution in rhesus monkey cingulate cortex at 150.3 MBq, iv after 72.5 mins; conditions: in vivo; procedure, shortened: as §2

Drug uptake (Striatum [1]): 64.38 kBq/ml
Drug uptake [2]: 56.67 kBq/ml
Drug uptake (Hippocampus [3]): 55.94 kBq/ml
Drug uptake [4]: 51.01 kBq/ml
Drug uptake (Hippocampus [5]): 50.86 kBq/ml
Drug uptake (Hippocampus [6]): 50.51 kBq/ml
Drug uptake [7]: 44.53 kBq/ml
Drug uptake [8]: 31.35 kBq/ml
Drug uptake [9]: 30.03 kBq/ml
Drug uptake (Striatum [10]): 31.24 kBq/ml
Drug uptake (Striatum [11]): 28.08 kBq/ml
Drug uptake [12]: 49.56 kBq/ml
Drug uptake [13]: 20.1 kBq/ml
Drug uptake (Striatum [14]): 20.01 kBq/ml
Drug uptake [15]: 16.31 kBq/ml
Drug uptake [16]: 54.68 kBq/ml
Drug uptake (Hippocampus [17]): 16.72 kBq/ml
Drug uptake (Hippocampus [18]): 15.74 kBq/ml
Drug uptake [19]: 15.6843 kBq/ml
Drug uptake [20]: 15.14 kBq/ml
Drug uptake (Hippocampus [21]): 16.7 kBq/ml
Drug uptake [22]: 15.04 kBq/ml
Drug uptake [23]: 15.05 kBq/ml
Drug uptake [24]: 12.89 kBq/ml
Drug uptake (Hippocampus [25]): 12.16 kBq/ml
Drug uptake (Striatum [26]): 13.39 kBq/ml
Drug uptake [27]: 57.58 kBq/ml
Drug uptake [28]: 11.95 kBq/ml
Drug uptake [29]: 11.56 kBq/ml
Drug uptake [30]: 13.49 kBq/ml
Drug uptake [31]: 9.37 kBq/ml
Drug uptake [32]: 10.89 kBq/ml
Drug uptake [33]: 57.02 kBq/ml
Drug uptake [34]: 9.688 kBq/ml
Drug uptake [35]: 10.45 kBq/ml
Drug uptake [36]: 10.34 kBq/ml
Drug uptake (Striatum [37]): 9.776 kBq/ml
Drug uptake [38]: 9.179 kBq/ml
Drug uptake [39]: 55.05 kBq/ml
Drug uptake (Hippocampus [40]): 8.242 kBq/ml
Drug uptake [41]: 8.418 kBq/ml
Drug uptake [42]: 54.08 kBq/ml
Drug uptake [43]: 9.959 kBq/ml
Drug uptake [44]: 52.04 kBq/ml
Drug uptake (Hippocampus [45]): 8.523 kBq/ml
Drug uptake [46]: 9.513 kBq/ml
Compound: [11CH3]Oc1cccc(C(=O)NCCN2CCN(c3ncccc3C#N)CC2)c1
